Active and inactive are the calls of the source. The rule behind the calls is not given here.
Tests used:
[1] = Cytotoxicity against African green monkey Vero cells assessed as reduction in metabolic activity by MTS/PMS based microscopic analysis; format: toxicity, cell-based; conditions: chlorocebus sabaeus
Procedure, shortened: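 Uninfected Vero cells exposed to compound dilution series; overall metabolic activity measured by MTS/PMS, with microscopic checks of cell/monolayer morphology. CC50 = concentration reducing metabolic activity by 50%, by logarithmic interpolation.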

[2] = Selectivity index, ratio of CC50 for African green monkey Vero cells to EC50 for Chikungunya virus 899 infected in African green monkey Vero cells; format: toxicity, cell-based; conditions: read-out: Ratio CC50/EC50
Procedure, shortened: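 Ratio of CC50 in uninfected Vero cells (MTS/PMS) to EC50 for inhibition of CHIKV 899-induced CPE in Vero cells, both from logarithmic interpolation.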

Chikungunya virus [3] = assay: Antiviral activity against Chikungunya virus 899 infected in African green monkey Vero cells assessed as inhibition of virus-induced cytopathogenic effect measured 5 days post infection by MTS/PMS based microscopic analysis; format: functional, cell-based; conditions: Chikungunya virus, 899, Vero, 120 h
Chikungunya virus [4] = assay: Antiviral activity against Chikungunya virus 899 infected in African green monkey Vero A cells assessed as inhibition of viral replication at post entry step by measuring reduction in intracellular viral RNA treated 2 hrs post infection measured after 24 hrs by qRT-PCR analysis; format: functional
Chikungunya virus [5] = assay: Antiviral activity against Chikungunya virus assessed as inhibition of virus replication by cell based assay; format: functional
Chikungunya virus [6] = assay: Antiviral activity against Chikungunya virus 899 infected in African green monkey Vero A cells assessed as inhibition of viral replication by measuring reduction in intracellular viral RNA treated 2 hrs prior to infection measured after 24 hrs by qRT-PCR analysis; format: functional
[7] = Cytotoxicity against African green monkey BGM cells; format: toxicity, cell-based; conditions: chlorocebus aethiops
Chikungunya virus [8] = assay: Antiviral activity against Chikungunya virus 899 pseudoparticles infected in African green monkey BGM cells assessed as inhibition of pseudoparticles entry after 72 hrs by luciferase reporter gene assay; format: functional, cell-based; conditions: Chikungunya virus, 899, BGM
Procedure, shortened: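 BGM cells at 2.5 × 10^4/well adhered overnight; serial compound dilutions added, then cells infected with lentiviral pseudoparticles bearing CHIKV glycoproteins and firefly luciferase reporter. After 72 h cells lysed and intracellular luciferase activity measured as entry read-out. Mean ± SD, ≥3 independent experiments.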

Sindbis virus = assay: Antiviral activity against Sindbis virus infected in African green monkey Vero A cells assessed as inhibition of virus-induced cytopathogenic effect measured 5 days post infection by MTS/PMS based microscopic analysis; format: functional, cell-based; conditions: 120 h
Semliki Forest virus = assay: Antiviral activity against Semliki forest virus infected in African green monkey Vero A cells assessed as inhibition of virus-induced cytopathogenic effect measured 5 days post infection by MTS/PMS based microscopic analysis; format: functional, cell-based; conditions: 120 h
Chikungunya virus [9] = assay: Antiviral activity against Chikungunya virus 899 infected in African green monkey Vero A cells assessed as reduction in infectious virus particle production incubated for 48 hrs by end-point titration assay; format: functional, cell-based; conditions: for EC50: Chikungunya virus, 899, Vero
Chikungunya virus [10] = assay: Antiviral activity against Chikungunya virus 899 infected in African green monkey Vero A cells assessed as inhibition of viral replication at post entry step by measuring reduction in intracellular viral RNA treated up to 6 hrs post infection measured after 24 hrs by qRT-PCR analysis; format: functional, cell-based
Chikungunya virus [11] = assay: Antiviral activity against Chikungunya virus 899 infected in African green monkey Vero A cells assessed as reduction in viral RNA level incubated for 48 hrs by qRT-PCR analysis; format: functional, cell-based; conditions: for EC50: Chikungunya virus, 899, Vero

SMILES	CC50 [1]	selectivity ratio [2]	EC50 (Chikungunya virus [3])	also measured
Cn1c(C[S+]([O-])c2ccccc2C(F)(F)F)c(C(=O)OC(C)(C)C)c2cc(O)c(Br)cc21 (centres undefined)	26 µM	2.7	9.6 µM	
Cn1c(CSc2ccc(Cl)cc2)c(C(=O)OC(C)(C)C)c2cc(O)ccc21	15 µM	3.2	4.8 µM	
CCOC(=O)c1c(CSc2ccccc2)n(C)c2cc(Br)c(O)c(CN(C)C)c12 [UMIFENOVIR]	161 µM	4.6	35 µM	inhibition (INH) (Chikungunya virus [4]): >50%; EC50 (Chikungunya virus [5]): < 10 µg/mL; inhibition (INH) (Chikungunya virus [6]): >50%; CC50 [7]: > 60 µM; EC50 (Chikungunya virus [8]): 4.4 µM
Cn1c(CSc2ccccc2C(F)(F)F)c(C(=O)OC(C)(C)C)c2cc(O)c(Br)cc21	26 µM	2.7	9.6 µM	
Cn1c(CSc2ccc(F)cc2)c(C(=O)OC(C)(C)C)c2cc(O)ccc21	11 µM	3.2	4.5 µM	
CN(C)Cc1c(O)c(Br)cc2c1c(C(=O)OC(C)(C)C)c(C[S+]([O-])c1ccccc1C(F)(F)F)n2C (centres undefined)	56 µM	4.6	12 µM	
Cn1c(C[S+]([O-])c2c(Cl)cccc2Cl)c(C(=O)OC(C)(C)C)c2cc(CO)ccc21 (centres undefined)	397 µM	13.2	30 µM	
CN(C)Cc1c(O)c(Br)cc2c1c(C(=O)OC(C)(C)C)c(CSc1c(Cl)cccc1Cl)n2C	17 µM		≥ 17 µM	
Cn1c(CSc2ccccc2C(F)(F)F)c(C(=O)OC(C)(C)C)c2cc(O)ccc21	19 µM	4.1	3.4 µM	
Cn1c(C[S+]([O-])c2ccc(F)cc2)c(C(=O)OC(C)(C)C)c2cc(O)ccc21 (centres undefined)	> 100 µM	> 5.7	17 µM	
Cn1c(C[S+]([O-])c2ccccc2C(F)(F)F)c(C(=O)OC(C)(C)C)c2cc(O)ccc21 (centres undefined)	156 µM	22	6.5 µM	EC50 (Sindbis virus): 20 µM; EC50 (Semliki Forest virus): 33 µM; CC50 [7]: 50 µM; Activity (Chikungunya virus [9]): Dose-dependent effect; EC50 (Chikungunya virus [9]): 1 µM; inhibition (Chikungunya virus [10]): Active; EC50 (Chikungunya virus [8]): 27 µM; Activity (Chikungunya virus [11]): Dose-dependent effect; EC50 (Chikungunya virus [11]): 1 µM
Cn1c(CSc2c(Cl)cccc2Cl)c(C(=O)OC(C)(C)C)c2cc(O)c(Br)cc21	13 µM	2.3	5.7 µM	
Cn1c(C[S+]([O-])c2c(Cl)cccc2Cl)c(C(=O)OC(C)(C)C)c2cc(O)ccc21 (centres undefined)	151 µM	7.6	20 µM	
Cn1c(C[S+]([O-])c2ccc(C(F)(F)F)cc2)c(C(=O)OC(C)(C)C)c2cc(O)ccc21 (centres undefined)	24 µM	1.9	13 µM	
Cn1c(CSc2ccc(C(F)(F)F)cc2)c(C(=O)OC(C)(C)C)c2cc(O)ccc21	11 µM	3.1	3.6 µM	
Cn1c(C[S+]([O-])c2ccccc2C(F)(F)F)c(C(=O)OC(C)(C)C)c2cc(CO)ccc21 (centres undefined)	> 468 µM	> 14.6	32 µM	EC50 (Sindbis virus): 96 µM; EC50 (Semliki Forest virus): 128 µM; CC50 [7]: > 60 µM; EC50 (Chikungunya virus [9]): 10 µM; EC50 (Chikungunya virus [8]): 36 µM; EC50 (Chikungunya virus [11]): 9 µM
Cn1c(C[S+]([O-])c2ccc(Cl)cc2)c(C(=O)OC(C)(C)C)c2cc(O)ccc21 (centres undefined)	93 µM	11	8.2 µM	
CN(C)Cc1c(O)ccc2c1c(C(=O)OC(C)(C)C)c(C[S+]([O-])c1ccccc1C(F)(F)F)n2C (centres undefined)	66 µM	3	22 µM	
CN(C)Cc1c(O)ccc2c1c(C(=O)OC(C)(C)C)c(C[S+]([O-])c1c(Cl)cccc1Cl)n2C (centres undefined)	9.2 µM	2.2	4.1 µM	
Cn1c(CSc2c(Cl)cccc2Cl)c(C(=O)OC(C)(C)C)c2cc(O)ccc21	7.8 µM	2.7	2.9 µM	

From ChEMBL document CHEMBL3868626, “Discovery of novel multi-target indole-based derivatives as potent and selective inhibitors of chikungunya virus replication” (Bioorg Med Chem, 2017)
